OX1R antag-1 = antagonists of human orexin 1 receptor (OX1R). OX1R-expressing cells, FRET antagonist read-out. inhibition, % at 6.6 µM. Orexin/Hypocretin receptor type 1 (Homo sapiens), O43613. actives 1.8% (n = 330,000); in the data active = inhibition mostly above about 38%, no sharp cut-off; inactive = mostly below about 40%;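 also: 0% = agonist challenge alone and 100% = reference antagonist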
GPR7 antagonist = GPR7 receptor antagonists, primary screen, cell-based, fluorescence, single concentration | Neuropeptides B/W receptor type 1 (Homo sapiens), P48145 | GPR7-expressing cells, fluorescence antagonist assay | actives 1.1% (n = 290,000) | inhibition, % at 4.4 µM; in the data active = inhibition above about 16%, passing the limit was not always enough;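 also: cells stimulated with the agonist NPW; 0% = agonist with vehicle and 100% = vehicle without agonist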
CHO parental Ca = ATP-evoked calcium signal inhibitors, parental CHO, primary screen, counter-screen for OX1R antagonist project, cell-based, fluorescence, Fluo-8 calcium dye; parental CHO-K1, ATP-induced calcium, Fluo-8 fluorescence; inhibition, % at 5.6 µM; actives 0.63% (n = 330,000);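 active = inhibition above that plate's mean sample inhibition plus 3 SD, cut at about 26% in these data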;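 also: 0% = ATP-challenged DMSO wells and 100% = DMSO wells without ATP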
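Material – parental CHO cells · Reagent – ATP stimulus · Compound – single nominal dose of 5.6 µM per compound · Detection – Fluo-8 fluorescence · Read-out basis – percent inhibition of calcium signal · Controls – ATP-challenged DMSO wells low, unchallenged DMSO wells high · Repeats – no replicates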
GalR3 antag = GalR3 antagonists in HEK293 cells, primary screen, cell-based, fluorescence readout | Galanin receptor type 3 (Homo sapiens), O60755 | HEK293 GalR3-CNG cAMP membrane potential fluorescence; galR3 body fused to GalR1 C-terminus | inhibition, % at 3 µM | actives 0.44% (n = 360,000);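 active = inhibition above the screen-wide average plus 3 SD, cut at about 13% in these data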;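 also: forskolin and galanin both at EC90 stimulate the cells; cAMP rise reported by CNG channel membrane potential dye signal; 0% = forskolin plus galanin with DMSO and 100% = forskolin alone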
Target sequence (O60755 1-299 limits assumed): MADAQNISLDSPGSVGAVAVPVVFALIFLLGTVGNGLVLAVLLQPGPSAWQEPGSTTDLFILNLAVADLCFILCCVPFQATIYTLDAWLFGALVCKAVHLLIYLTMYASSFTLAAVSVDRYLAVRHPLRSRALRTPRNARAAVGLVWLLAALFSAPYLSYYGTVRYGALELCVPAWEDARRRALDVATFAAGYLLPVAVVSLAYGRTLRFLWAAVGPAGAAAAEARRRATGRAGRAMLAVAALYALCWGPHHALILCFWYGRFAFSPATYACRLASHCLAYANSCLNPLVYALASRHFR
OX1R antag-2 = OX1R (HCRTR1) antagonists, primary screen, fluorescence, CHO/OX1R cells, Fluo-8 calcium, orexin A; Orexin/Hypocretin receptor type 1 (Homo sapiens), O43613; Fluo-8 calcium fluorescence; inhibition, % at 5 µM; actives 0.43% (n = 330,000); AID 434989, 2010;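 active = inhibition above its plate's threshold, mean inhibition of all tested compounds on the plate plus 3 SD, cut at about 37% in these data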;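 also: 0% = orexin A challenge wells and 100% = SB-334867-A antagonist wells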
GPR7 antag conf = GPR7 receptor antagonists, confirmation, cell-based, fluorescence, single concentration; shares compounds with GPR7 antagonist; GPR7-expressing cells, calcium fluorescence antagonist mode; inhibition, % at 4.4 µM; actives 52% (n = 2,400); AID 1952, 2009; in the data active = inhibition above about 24%;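 also: stimulated with the GPR7 agonist NPW; 0% = agonist plus vehicle and 100% = vehicle alone without agonist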
MCHR1 antag = MCHR1 antagonists in cells, counter-screen for GPR7 antagonist project, cell-based, fluorescence, human; shares compounds with GPR7 antagonist; MCHR1-expressing cells, fluorescence antagonist assay; actives 62% (n = 2,400); AID 2148, 2009; inhibition, % at 4.4 µM; in the data active = inhibition above about 22%;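 also: 0% = vehicle with agonist and 100% = vehicle without agonist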
The depositor's hits bear a star. The list is not random: actives were taken first. Their share in the collection is about 3.1%.

Screening NS(=O)(=O)c1cc(C(=O)OCC(=O)c2ccccc2)c(Cl)cc1Cl returned OX1R antag-1 19.0, GPR7 antagonist 21.8*, CHO parental Ca -13.9, GalR3 antag 9.1, OX1R antag-2 -17.7, GPR7 antag conf 17.7 and MCHR1 antag 0.0.
`O=P(c1ccccc1)(c1ccccc1)C1CCCO1` (centres undefined) gave OX1R antag-1 8.6, GPR7 antagonist 42.5*, CHO parental Ca -5.5, GalR3 antag -2.2, OX1R antag-2 2.9, GPR7 antag conf -5.0 and MCHR1 antag -11.3.
Screening Cc1ccc(NC(=O)CSc2ccccn2)cc1S(=O)(=O)N1CCOCC1 returned OX1R antag-1 9.0, GPR7 antagonist -13.4, CHO parental Ca -23.8, GalR3 antag -3.7 and OX1R antag-2 -16.2.
`COc1cc(OC)c(CN2CCN(c3ccc(F)cc3)CC2)cc1Br` gave OX1R antag-1 9.2, GPR7 antagonist 21.8*, CHO parental Ca -8.9, GalR3 antag -7.0, OX1R antag-2 -14.3, GPR7 antag conf 17.0 and MCHR1 antag 17.9.
Screening O=C(COC(=O)c1ccccc1Br)NCCC1=CCCCC1 returned OX1R antag-1 4.7, GPR7 antagonist -10.8, CHO parental Ca -13.2, GalR3 antag 1.0 and OX1R antag-2 -20.9.
For COc1ccc(-n2nnnc2CNC(=O)C(=O)c2c(C)[nH]c3ccccc23)cc1 the results were OX1R antag-1 21.5, CHO parental Ca -6.3, GalR3 antag 8.8 and OX1R antag-2 -10.1.
For CC(=O)c1ccc(N2CCN(C(=O)c3cccc(Oc4ccccc4)c3)CC2)cc1 the results were OX1R antag-1 18.1, GPR7 antagonist 23.1*, CHO parental Ca 11.8, GalR3 antag -7.4, OX1R antag-2 10.3, GPR7 antag conf 34.1* and MCHR1 antag 53.4*.
`COc1ccc(CCNC(=O)C2CCN(S(=O)(=O)c3c(C)noc3C)CC2)cc1OC` gave OX1R antag-1 9.3, GPR7 antagonist 29.0*, CHO parental Ca -7.6, GalR3 antag -3.6, OX1R antag-2 -27.7, GPR7 antag conf 16.1 and MCHR1 antag 1.0.
`Cc1cccc(-c2nc(CS(=O)CC(=O)NC3CCCC(C)C3C)c(C)o2)c1` (centres undefined) gave OX1R antag-1 8.5, GPR7 antagonist -0.1, CHO parental Ca -10.1 and OX1R antag-2 -35.6.
`COc1ccc(-c2nnn(CC(=O)NCc3ccc4c(c3)OCO4)n2)cc1OC` gave OX1R antag-1 21.3, GPR7 antagonist 22.3*, CHO parental Ca -17.8, GalR3 antag -3.6, OX1R antag-2 -19.1, GPR7 antag conf -0.4 and MCHR1 antag 1.5.
For O=C(Nc1ccc(C(F)(F)F)cc1)C1CCN(S(=O)(=O)c2ccc(N3CCCC3=O)cc2)CC1 the results were OX1R antag-1 4.4, GPR7 antagonist 22.7*, CHO parental Ca -6.8, GalR3 antag -6.6, OX1R antag-2 -9.9, GPR7 antag conf 23.4 and MCHR1 antag 48.6*.
For COC(C[C@@H]1O[C@@H]1[C@@H](O)[C@H](C)OCc1ccccc1)OC the results were GalR3 antag -6.2.
Screening CN(CC(=O)Nc1ccc(Cl)c(C(F)(F)F)c1)C(=O)Cn1cc([N+](=O)[O-])ccc1=O returned OX1R antag-1 5.4, CHO parental Ca -1.3, GalR3 antag -4.0 and OX1R antag-2 16.4.
Screening Cc1nc(NC(=O)c2c(-c3ccccc3Cl)noc2C)sc1C returned OX1R antag-1 16.6, GPR7 antagonist -3.8, CHO parental Ca -14.2, GalR3 antag -3.8 and OX1R antag-2 -18.9.
For CC(=O)Nc1ccc(S(=O)(=O)NCCC(=O)N2CCC(Cc3ccccc3)CC2)cc1 the results were OX1R antag-1 2.0, CHO parental Ca -12.3, GalR3 antag -7.9 and OX1R antag-2 3.3.

Screening data from PubChem.
